Reference: ChEMBL document CHEMBL4477241, “Structure-Activity Relationship Studies for Enhancer of Zeste Homologue 2 (EZH2) and Enhancer of Zeste Homologue 1 (EZH1) Inhibitors” (J Med Chem, 2016)

Columns and labels:
[1] = target: T1, Histone-lysine N-methyltransferase EZH1 (Homo sapiens, UniProt Q92800); experiment: Inhibition of EZH1 histone methyltransferase activity of EZH1/EED/SUZ12/RBBP4/AEBP2 protein complex (unknown origin) using histone H3 peptide as substrate (21 to 44 residues) in presence of [3H]-S-adenosylmethionine after 2 hrs by scintillation proximity assay
T1 sequence (Q92800 whole entry): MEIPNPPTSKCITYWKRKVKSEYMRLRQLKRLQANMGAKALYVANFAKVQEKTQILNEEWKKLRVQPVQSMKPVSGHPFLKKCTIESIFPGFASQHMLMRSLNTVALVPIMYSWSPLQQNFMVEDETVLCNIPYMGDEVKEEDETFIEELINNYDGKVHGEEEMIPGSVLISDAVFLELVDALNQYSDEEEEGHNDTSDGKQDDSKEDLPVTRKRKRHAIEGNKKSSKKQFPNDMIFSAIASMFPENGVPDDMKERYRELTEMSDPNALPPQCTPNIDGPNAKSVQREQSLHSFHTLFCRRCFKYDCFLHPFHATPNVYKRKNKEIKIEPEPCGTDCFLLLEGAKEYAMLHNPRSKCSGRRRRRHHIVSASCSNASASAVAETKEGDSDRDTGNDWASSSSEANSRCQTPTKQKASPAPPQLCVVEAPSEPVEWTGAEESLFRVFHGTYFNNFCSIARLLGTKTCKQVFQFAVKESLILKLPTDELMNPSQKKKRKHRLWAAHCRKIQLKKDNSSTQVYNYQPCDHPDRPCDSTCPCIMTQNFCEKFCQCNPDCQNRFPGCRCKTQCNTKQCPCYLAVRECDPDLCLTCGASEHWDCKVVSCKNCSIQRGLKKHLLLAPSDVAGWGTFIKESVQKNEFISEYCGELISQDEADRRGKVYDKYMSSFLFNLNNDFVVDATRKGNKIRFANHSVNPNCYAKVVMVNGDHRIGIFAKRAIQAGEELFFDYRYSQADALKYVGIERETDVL
Outline: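 10 nM EZH1 pentameric complex with 4 μM 3H-SAM and 1 μM biotinylated H3(21–44) in 20 mM Tris-HCl pH 8, 5 mM DTT, 0.01% Triton X-100. Reaction run 1 h at 23 °C, stopped with guanidine hydrochloride, then captured 2 h on a streptavidin flash plate. Counts normalized to no-compound (100%) and no-enzyme (0%) controls.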

[2] = target: Histone-lysine N-methyltransferase EZH2 (Homo sapiens, UniProt O75530+Q15022+Q15910); experiment: Inhibition of EZH2 histone methyltransferase activity of EZH2/EED/SUZ12 protein complex (unknown origin) using histone H3 peptide as substrate (21 to 44 residues) in presence of [3H]-S-adenosylmethionine after 2 hrs by scintillation proximity assay
Outline: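 20 nM EZH2 trimeric complex with 2 μM 3H-SAM and 1 μM biotinylated H3(21–44) in 20 mM Tris-HCl pH 8, 5 mM DTT, 0.01% Triton X-100. Incubated 1 h at 23 °C, quenched with guanidine hydrochloride, then 2 h streptavidin flash-plate capture. Activity scaled between no-compound and no-enzyme counts.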

Chain of Histone-lysine N-methyltransferase EZH2 (Q15910 whole entry, the tested form may be a part, one chain of several): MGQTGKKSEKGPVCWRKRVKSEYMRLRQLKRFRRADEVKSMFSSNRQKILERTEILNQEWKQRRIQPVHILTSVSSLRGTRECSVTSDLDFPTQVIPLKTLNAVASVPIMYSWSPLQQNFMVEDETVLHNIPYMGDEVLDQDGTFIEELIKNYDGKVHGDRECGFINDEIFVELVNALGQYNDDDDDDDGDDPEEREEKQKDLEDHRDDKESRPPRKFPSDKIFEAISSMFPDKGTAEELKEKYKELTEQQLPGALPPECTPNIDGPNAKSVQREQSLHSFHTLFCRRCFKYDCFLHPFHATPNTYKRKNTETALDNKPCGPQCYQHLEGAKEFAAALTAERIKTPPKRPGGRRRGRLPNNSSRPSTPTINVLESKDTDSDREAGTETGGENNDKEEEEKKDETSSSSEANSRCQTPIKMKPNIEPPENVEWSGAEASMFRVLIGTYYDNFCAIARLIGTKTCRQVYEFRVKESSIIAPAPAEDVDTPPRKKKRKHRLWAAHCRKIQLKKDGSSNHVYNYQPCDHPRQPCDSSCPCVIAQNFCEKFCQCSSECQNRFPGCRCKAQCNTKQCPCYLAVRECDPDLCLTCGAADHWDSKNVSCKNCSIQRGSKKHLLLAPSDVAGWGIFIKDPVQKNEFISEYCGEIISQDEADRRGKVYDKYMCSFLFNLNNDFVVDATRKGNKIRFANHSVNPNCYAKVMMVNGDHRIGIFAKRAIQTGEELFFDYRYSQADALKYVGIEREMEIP

| Structure (SMILES) | IC50 [1] [nM] | IC50 [2] [nM] |
| --- | --- | --- |
| CCCc1cc(C)[nH]c(=O)c1CNC(=O)c1cccn2c(-c3ccc(N4CCN(C(C)C)CC4)nc3)cnc12 | > 5000 | > 5000 |
| Cc1cc(CC(C)C)c(CNC(=O)c2cc(-c3ccc(N4CCN(C(C)C)CC4)nc3)cc3c2cnn3C(C)C)c(=O)[nH]1 | 211 | < 10 |
| CCCCc1cc(C)[nH]c(=O)c1CNC(=O)c1cc(-c2ccc(N3CCN(C(C)C)CC3)nc2)cc2c1cnn2C(C)C | 160 | < 10 |
| CCCc1cc(C)[nH]c(=O)c1CNC(=O)c1cc(-c2ccc(F)cc2)cc2c1cnn2C(C)C | > 1250 | 48 |
| CCc1cc(C)c(CNC(=O)c2cc(-c3ccc(N4CCN(C(C)C)CC4)nc3)cc3c2cnn3C(C)C)c(=O)[nH]1 | > 5000 | 73 |
| CCCc1cc(C)[nH]c(=O)c1CNC(=O)c1cc(-c2ccc(N3CCN(C(C)C)CC3)nc2)cc2c1cnn2CC1CCCCC1 | > 2500 | 697 |
| Cc1cc(C(C)C)c(CNC(=O)c2cc(-c3ccc(N4CCN(C(C)C)CC4)nc3)cc3c2cnn3C(C)C)c(=O)[nH]1 | 320 | < 10 |
| CCC(C)c1cc(C)c(CNC(=O)c2cc(-c3ccc(N4CCN(C(C)C)CC4)nc3)cc3c2cnn3C(C)C)c(=O)[nH]1 (stereo not drawn) | > 1250 | 32 |
| CCCc1cc(C)[nH]c(=O)c1CNC(=O)c1cc(-c2ccc(F)cn2)cc2c1cnn2C(C)C | 773 | 22 |
| CCc1c(C)c[nH]c(=O)c1CNC(=O)c1cc(-c2ccc(N3CCN(C(C)C)CC3)nc2)cc2c1cnn2C(C)C | > 5000 | 1020 |
| CCCc1cc(C)[nH]c(=O)c1CNC(=O)c1cc(-c2ccc(N3CCN(C(C)C)CC3)nc2)cc2c1cnn2C(C)C | – | < 10 |
| Cc1[nH]c(=O)[nH]c(=O)c1CNC(=O)c1cc(-c2ccc(N3CCN(C(C)C)CC3)nc2)cc2c1cnn2C(C)C | > 10000 | > 10000 |
| Cc1[nH]c(=O)c(CNC(=O)c2cc(-c3ccc(N4CCN(C(C)C)CC4)nc3)cc3c2cnn3C(C)C)c2c1CCCC2 | > 2500 | > 2500 |
| CCc1cc(C)[nH]c(=O)c1CNC(=O)c1cc(-c2ccc(N3CCN(C(C)C)CC3)nc2)cc2c1cnn2C(C)C | 810 | 12 |
| Cc1cc(C)c(CNC(=O)c2cc(-c3ccc(N4CCN(C(C)C)CC4)nc3)cc3c2cnn3C(C)C)c(=O)[nH]1 | > 2500 | – |
| CCCc1cc(C)[nH]c(=O)c1CNC(=O)c1cc(-c2ccc(N3CCN(C(C)C)CC3)nc2)cc2c1cnn2CCCCCCO | 394 | 25 |
| CCCc1cc(C)[nH]c(=O)c1CNC(=O)c1cc(-c2ccc(N3CCN(C(C)C)CC3)nc2)cc2c1cnn2CCC1CCCCC1 | > 2500 | > 1250 |
| Cc1cc(C2CCCC2)c(CNC(=O)c2cc(-c3ccc(N4CCN(C(C)C)CC4)nc3)cc3c2cnn3C(C)C)c(=O)[nH]1 | 86 | < 10 |
| CCCc1cc(C)[nH]c(=O)c1CNC(=O)c1cc(-c2ccc(N3CCN(C(C)C)CC3)nc2)cc2c1cnn2C1CCCCCC1 | > 2500 | 117 |
| CCCc1cc(C)[nH]c(=O)c1CNC(=O)c1cc(-c2ccc(N3CCN(C(C)C)CC3)nc2)cc2c1cnn2C(C)(C)C | 127 | < 10 |
| CCCc1cc(C)[nH]c(=O)c1CNC(=O)c1cc(-c2ccc(N3CCN(C(C)C)CC3)nc2)cc2c1cnn2C | > 2500 | 190 |
| CCCc1cc(C)[nH]c(=O)c1CNC(=O)c1nn(C(C)C)c2ccc(-c3ccc(N4CCN(C(C)C)CC4)nc3)cc12 | > 5000 | > 5000 |
| Cc1ncc(CNC(=O)c2cc(-c3ccc(N4CCN(C(C)C)CC4)nc3)cc3c2cnn3C(C)C)c(=O)[nH]1 | > 10000 | > 2300 |
| CCCc1cc(C)[nH]c(=O)c1CNC(=O)c1cc(-c2ccccn2)cc2c1cnn2C(C)C | 681 | 24 |
| CC(C)N1CCN(c2ccc(-c3cc(C(=O)NCc4ccc[nH]c4=O)c4cnn(C(C)C)c4c3)cn2)CC1 | > 5000 | > 5000 |
| CCCCC(CC)Cn1ncc2c(C(=O)NCc3c(CCC)cc(C)[nH]c3=O)cc(-c3ccc(N4CCN(C(C)C)CC4)nc3)cc21 (stereo not drawn) | > 5000 | 1110 |
| Cc1[nH]c(=O)c(CNC(=O)c2cc(-c3ccc(N4CCN(C(C)C)CC4)nc3)cc3c2cnn3C(C)C)c(C)c1C | > 5000 | 328 |

| Structure (SMILES) | IC50 [1] [nM] | IC50 [2] [nM] |
| --- | --- | --- |
| CCCc1cc(C)[nH]c(=O)c1CNC(=O)c1cc(-c2ccc(N3CCN(C(C)C)CC3)nc2)cc2c1cnn2Cc1ccccc1 | > 5000 | 280 |
| CCCc1cc(C)[nH]c(=O)c1CNC(=O)c1cc(-c2ccccc2)cc2c1cnn2C(C)C | > 1250 | 41 |
| CCCc1cc(C)[nH]c(=O)c1CNC(=O)c1cc(NC2CCNCC2)cc2c1cnn2C(C)C | > 1250 | 26 |
| CCCc1cc(C)[nH]c(=O)c1CNC(=O)c1cc(-c2ccc(C(F)(F)F)cc2)cc2c1cnn2C(C)C | > 1250 | 66 |
| CCCc1cc(C)[nH]c(=O)c1CNC(=O)c1cc(-c2ccc(C(F)(F)F)cn2)cc2c1cnn2C(C)C | > 5000 | 64 |
| CCCc1cc(C)[nH]c(=O)c1CNC(=O)c1cc(-c2ccc(N3CCN(C(C)C)CC3)nc2)cc2c1cnn2C1CCCC1 | 108 | < 10 |
| CCCc1cc(C)[nH]c(=O)c1CNC(=O)c1cc(-c2ccc(N3CCN(C(C)C)CC3)nc2)cc2nn(C(C)C)cc12 | > 2500 | 384 |
| Cc1[nH]c(=O)c(CNC(=O)c2cc(-c3ccc(N4CCN(C(C)C)CC4)nc3)cc3c2cnn3C(C)C)c2c1CCC2 | > 2500 | 32 |
| CCCc1cc(C)[nH]c(=O)c1CNC(=O)c1cc(-c2ccc(N3CCN(CC)CC3)nc2)cc2c1cnn2C(C)C | 88 | < 10 |
| CC(C)N1CCN(c2ccc(-c3cc(C(=O)NCc4cnc[nH]c4=O)c4cnn(C(C)C)c4c3)cn2)CC1 | > 10000 | > 10000 |
| CCCc1cc(C)[nH]c(=O)c1CNC(=O)c1cc(-c2ccc(N3CCN(C(C)C)CC3)nc2)c2cnn(C(C)C)c2c1 | > 5000 | 540 |
| CCCc1cc(C)[nH]c(=O)c1CNC(=O)c1cc(-c2ccc(N3CCN(C(C)C)CC3)nc2)cc2c1cnn2C(CC)CC | 126 | < 10 |
| Cc1cc(O)c(CNC(=O)c2cc(-c3ccc(N4CCN(C(C)C)CC4)nc3)cc3c2cnn3C(C)C)c(=O)[nH]1 | > 10000 | > 10000 |
| CCCc1cc(C)[nH]c(=O)c1CNC(=O)c1cn2ccc(-c3ccc(N4CCN(C(C)C)CC4)nc3)cc2n1 | > 10000 | > 10000 |
| Cc1cc(-c2ccccc2)[nH]c(=O)c1CNC(=O)c1cc(-c2ccc(N3CCN(C(C)C)CC3)nc2)cc2c1cnn2C(C)C | > 10000 | > 10000 |
| CCCc1cc(C)[nH]c(=O)c1CNC(=O)c1cc(-c2ccc(N3CCN(C(C)C)CC3)nc2)cc2c1cnn2C1CCCCC1 | – | < 10 |
| CCCc1cc(C)[nH]c(=O)c1CNC(=O)c1cc(-c2ccc(N3CCN(C(C)C)CC3)nc2)cc2c1cnn2CC1CCCC1 | > 2500 | 149 |
| Cc1cc(C(C)(C)C)[nH]c(=O)c1CNC(=O)c1cc(-c2ccc(N3CCN(C(C)C)CC3)nc2)cc2c1cnn2C(C)C | > 10000 | > 10000 |
| CCCc1cc(C)[nH]c(=O)c1CNC(=O)c1cc(-c2ccc(N3CCN(C(C)C)CC3)nc2)cc2c1cnn2CC1CCC1 | > 2500 | 57 |
| CCCc1cc(C)[nH]c(=O)c1CNC(=O)c1nn(C(C)C)c2cc(-c3ccc(N4CCN(C(C)C)CC4)nc3)ccc12 | > 5000 | > 5000 |
| CCCc1cc(C)[nH]c(=O)c1CNC(=O)c1cnn2c(-c3ccc(N4CCN(C(C)C)CC4)nc3)cccc12 | > 5000 | > 5000 |
| CCCc1cc(C)[nH]c(=O)c1CNC(=O)c1cc(-c2ccc(N3CCNCC3)nc2)cc2c1cnn2C(C)C | 60 | < 10 |
| CCCc1cc(C)[nH]c(=O)c1CNC(=O)c1cc(N2CCNCC2)cc2c1cnn2C(C)C | 880 | 17 |
| CCCc1cc(C)[nH]c(=O)c1CNC(=O)c1cc(N2CCCNCC2)cc2c1cnn2C(C)C | > 2500 | 42 |
| CCCc1cc(C)[nH]c(=O)c1CNC(=O)c1cc(C2CCNCC2)cc2c1cnn2C(C)C | 613 | 11 |
| CC(C)N1CCN(c2ccc(-c3cc(C(=O)NC4CC(C)(C)NC(C)(C)C4)c4cnn(C(C)C)c4c3)cn2)CC1 | > 10000 | > 10000 |
